Experiments:
P-selectin = target: T1, P-selectin (Homo sapiens, UniProt P16109); assay: Inhibitory concentration against selectin P in Biacore assay
T1 sequence (P16109 whole entry): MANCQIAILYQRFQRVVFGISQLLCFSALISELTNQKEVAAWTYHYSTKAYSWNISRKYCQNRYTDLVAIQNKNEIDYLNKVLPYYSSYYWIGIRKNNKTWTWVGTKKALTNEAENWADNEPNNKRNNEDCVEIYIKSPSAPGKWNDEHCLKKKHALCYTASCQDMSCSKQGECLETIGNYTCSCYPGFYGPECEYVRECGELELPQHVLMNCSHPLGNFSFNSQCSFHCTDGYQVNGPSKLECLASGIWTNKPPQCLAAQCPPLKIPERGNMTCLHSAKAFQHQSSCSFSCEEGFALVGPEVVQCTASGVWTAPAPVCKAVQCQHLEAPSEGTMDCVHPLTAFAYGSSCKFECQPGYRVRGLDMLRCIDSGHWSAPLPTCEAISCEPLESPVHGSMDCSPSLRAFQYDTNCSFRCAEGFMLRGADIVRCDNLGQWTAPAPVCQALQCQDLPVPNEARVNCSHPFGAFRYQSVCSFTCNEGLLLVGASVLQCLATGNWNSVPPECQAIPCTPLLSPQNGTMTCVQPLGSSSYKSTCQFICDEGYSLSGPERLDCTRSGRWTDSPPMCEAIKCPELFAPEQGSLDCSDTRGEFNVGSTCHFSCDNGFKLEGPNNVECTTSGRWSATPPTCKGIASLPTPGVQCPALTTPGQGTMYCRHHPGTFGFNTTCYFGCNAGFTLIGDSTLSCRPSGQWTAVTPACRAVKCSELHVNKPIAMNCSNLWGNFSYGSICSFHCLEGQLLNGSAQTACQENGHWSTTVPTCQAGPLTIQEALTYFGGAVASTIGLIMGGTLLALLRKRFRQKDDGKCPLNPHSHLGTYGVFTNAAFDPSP
Method in brief: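 SPR at 25 °C. Biotinylated monomeric truncated human PSGL-1 (19ek) was immobilised on a streptavidin chip. Compounds were preincubated 1 h with 500 nM monomeric P-selectin (P-LE) in HEPES/NaCl/1 mM CaCl2/MgCl2/0.05% P40/10% DMSO, then injected at 0–6 mM in duplicate, at least two runs. IC50 was extrapolated from the RU vs concentration plot after blank and reference subtraction.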

[1] = (§1) Anti-inflammatory activity as selectin-mediated rolling of human neutrophils on stimulated human umbilical vein endothelial cells; assay type: functional, cell-based; conditions: endothelial cell
Method in brief: (§2)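 Parallel plate flow chamber; human neutrophils rolled over confluent HUVEC monolayers activated with […] just before the run to raise surface P-selectin. Rolling cells counted by digital imaging/videotape, averaged over 10 fields on each of three monolayers per test article. Glycyrrhizin trisodium salt as positive control.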

[2] = Area under curve in rat ( 20 mg/kg iv ); assay type: ADME, organism-based; parameters: dose 20 mg/kg, route intravenous; conditions: in vivo
Method in brief: (§3)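 Single 20 mg/kg iv bolus (10 mg/mL in 50% DMSO/50% PEG400). Blood drawn at 5 min and 0.5, 0.75, 1, 2, 4, 7, 24 h, with saline replacing lost volume. Plasma precipitated with CH3CN and analysed by LC/MS. Linear trapezoid noncompartmental analysis.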

[3] = Clearance observed in rat ( 20 mg/kg iv ); assay type: ADME, organism-based; parameters: dose 20 mg/kg, route intravenous; conditions: in vivo; method in brief: as §3
[4] = Maximum concentration observed in rat ( 20 mg/kg iv ); assay type: ADME, organism-based; parameters: dose 20 mg/kg, route intravenous; conditions: in vivo; method in brief: as §3
[5] = as §1; assay type: functional, cell-based; conditions: endothelial cell; remark: listed apart in the source
Method in brief: as §2, with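 “article. Active compounds titrated for IC50.” for “article.”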

Row | IC50 (P-selectin) | IC50 [1] | AUC [2] | clearance [3] | Cmax [4] | IC50 [5] | SMILES
1 | ≤ 0.002 mM | 1 mM | – | – | – | – | O=C(O)[C@]1(OCc2ccccc2-c2cccc3c2Sc2ccccc2S3)C[C@@H](O)[C@@H](O)[C@H](O)C1
2 | 10 mM | – | 219 µM·h | 4 mL/min/kg | 212 µM | 0.625 mM | O=C(O)[C@]1(OCc2ccc(-c3ccccc3C(F)(F)F)cc2)C[C@@H](O)[C@@H](O)[C@H](O)C1

Source: ChEMBL document CHEMBL1140291, “Quinic acid derivatives as sialyl Lewis(x)-mimicking selectin inhibitors: design, synthesis, and crystal structure in complex with E-selectin” (J Med Chem, 2005)
